Screening data as filed in PubChem.
ASAP1 GAP inh = ASAP1 ArfGAP inhibition | Q9ULH1 | ASAP1-stimulated ARF1 GTP hydrolysis, GDP FP detection | inhibition, % at 16.5 µM | 0.19% of 360,000 active; in the data active means inhibition above about 25%;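 further: 0% = vehicle with enzyme and substrate and 100% = no enzyme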
ARFGAP1 inhibitor = inhibitors of rat ARFGAP1 | Arfgap1-stimulated ARF1 GTP hydrolysis, GDP FP detection | 0.26% of 360,000 active | inhibition, % at 16.5 µM | Q62848 | AID 651572;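 active means inhibition above a per-plate limit, mean inhibition of low control wells plus 3 SD, cut at about 25% in these data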;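 further: 0% = DMSO wells with enzyme and 100% = wells lacking Arfgap1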
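Assay system: purified rat His6-Arfgap1 residues 1-136 (GAP domain); Reagent: human Δ17 ARF1 bound to GTP; Dosing: 16.5 µM single point, 1.26% DMSO; Times: GTP hydrolysis reaction 2 h at 25 °C; Signal: FP, GDP Alexa 633 tracer displaced from anti-GDP antibody, 620/688 nm; Measure: % inhibition from polarization.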
PLCg1 inh = PLC-gamma1 (human) inhibition, primary screen; P19174; purified PLC-gamma1, fluorogenic substrate, fluorescence; inhibition, % at 12.2 µM; 0.84% of 370,000 active; in the data active means inhibition above about 9.5%
PLC-beta3 inh = PLC-beta3 (human) inhibition, primary screen | Q01970 | Purified PLC-beta3, fluorogenic substrate, fluorescence | inhibition, % at 12.2 µM | 0.18% of 370,000 active | AID 720704; in the data active means inhibition above about 11%;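 further: 0% = median of compound wells on plate and 100% = full blocker control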
HGIII-sPLA2 inh = Inhibits HGIII-sPLA2 liposome hydrolysis, primary screen; Q9NZ20; 0.56% of 370,000 active; inhibition, % at 12.2 µM; QFRET BODIPY PC-A2 liposome hydrolysis, fluorescence;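 active means inhibition above mean plus 3 SD of compounds lying within the high and low control bounds, cut at about 19% in these data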;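 further: 0% = median of test compound wells and 100% = no enzyme DMSO wells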
sPLA2 confirm = human GIII-sPLA2 inhibition, confirmation; inhibition, % at 12.2 µM; AID 743280; recombinant hGIII-sPLA2, BODIPY PC-A2 QFRET fluorescence; 34% of 2,000 active; shares compounds with HGIII-sPLA2 inh;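 active means mean inhibition across triplicates above the hit cutoff set in the earlier primary screen, cut at about 19% in these data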;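 further: 0% = enzyme with DMSO and 100% = DMSO wells lacking enzyme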
BODIPY interf = optically interferes with 535nm fluorescence in sPLA2 counter-screen; BODIPY FL product fluorescence interference, QFRET; shares compounds with HGIII-sPLA2 inh; inhibition, % at 12.2 µM; AID 743282; 8.5% of 2,000 active;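 active means average inhibition above the solvent-only control mean plus 3 SD, cut at about 6% in these data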;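 further: 0% = DMSO with substrate plus product and 100% = DMSO with substrate alone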
BODIPY interf DR = interferes with 535nm fluorescence in dose response counter-screen. shares compounds with HGIII-sPLA2 inh. BODIPY FL product fluorescence interference, cell-free. IC50, µM. 240 tested, under 10 active. AID 743455;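 active means IC50 at or below 10 µM; inactive means IC50 above 10 µM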
Starred values were filed as active, the others as inactive; i = inactive; nt = no result given; ! = not confirmed by another sample. The list is not random: actives were taken first. Their share in the collection is about 1.9%.

SMILES	ASAP1 GAP inh	ARFGAP1 inhibitor	PLCg1 inh	PLC-beta3 inh	HGIII-sPLA2 inh	sPLA2 confirm	BODIPY interf	others
CC(C)CNC(=O)C1(C)CCCCCN1C(=O)c1cccnc1 (stereo not given)	5.2	-4.2	2.5	3.7	1.6	nt	nt
O=C(O)C1CSC2c3ccccc3C(=O)N12 (stereo not given)	-12.4	13.8	-6.8	-1.6	20.4*	2.7	-4.8
CCN(CC)c1ccc(-c2nc3cnccn3c2NC2CCCC2)cc1	-13.5	0.5	i	i	21.2*	27.0*	-11.9
COc1ccc(Cn2ccnc2SCC(=O)Nc2ccccc2F)cc1	5.4	-3.9	1.4	-10.5	-10.2	nt	nt
C[C@H](O)[C@@H]1CN2CCc3c([nH]c4cccc(-c5ccccc5)c34)[C@@H]2C[C@@H]1N(C)C(=O)Nc1ccccc1	nt	nt	-56.2	-72.7	-6.7	nt	nt
O=C(O)c1ccc(N2C(=O)CC(N3CCN(c4cccc(C(F)(F)F)c4)CC3)C2=O)cc1 (stereo not given)	4.0	5.3	-3.7	-8.6	21.2*	1.9	-1.7
Cc1ccc(/C=N/NC(=O)C[n+]2ccccc2)o1	0.0	6.9	-1.3	-5.6	4.3	nt	nt
CCCNC(=S)N1CCC(NC(=O)c2cccc(C)c2)CC1	12.2	-2.3	3.6	-0.9	20.1*	12.7	-8.1
O=C(O)Cc1sc(N/N=C\c2ccncc2)nc1-c1ccccc1	7.4	-5.1	-53.5	-92.6	26.1*	4.8	-7.1
CC(C)N1CCCCC(NC(=O)c2ccccc2)C1=O (stereo not given)	nt	nt	8.5	1.3	22.1*	-0.4	-4.9
CN(C)S(=O)(=O)c1cccc(NC(=S)NNC(=O)c2cc3ccccc3cc2O)c1	16.6	0.0	-342.9	-433.4	37.1*	35.9*	13.2*
CN(C)CCN(Cc1ccc(Cl)cc1)c1ccccn1	5.1	-4.2	5.9	2.3	-9.2	nt	nt
Cc1cc(C)c2nc(SCC(=O)NCCC3=CCCCC3)cc(C)c2c1	-10.3	7.7	0.6	-5.9	20.7*	-4.1	-6.7
CCc1c(C)nc2c(-c3ccccc3)c[nH]n2c1=O	4.6	15.7	-182.1	-205.0	24.5*	32.7*	5.5	BODIPY interf DR=>122
COc1ccc(C(=O)NC(=S)NNC(=O)c2ccco2)cc1	11.2	2.7	-0.5	-2.6	19.3*	28.6*	-2.2	BODIPY interf DR=>122
COC(=O)[C@]12C[C@H](CC(=O)N3CCCC3)C(=O)N(Cc3ccccc3)C1=C[C@H](C1CCCC1)O[C@@H]2C	-10.6	-2.1	1.6	1.2	-5.3	nt	nt
C=CCNC(=S)NNc1nc2c(c(=O)[nH]1)C1(CCCCC1)Cc1ccccc1-2	4.4	2.8	-14.5	-20.5	25.3*	29.3*	2.1	BODIPY interf DR=>122
Cc1ccc(-c2cc(N)n(-c3ccc(C)cc3)n2)cc1	-9.8	7.5	-1.2	-3.7	-4.4	nt	nt
O=c1nc(NCc2ccccc2Cl)cn[nH]1	11.4	4.8	1.1	-0.9	24.6*	-0.8	-6.5
CCOC(=O)C(=NC(C)CC)NNc1cccc(C(F)(F)F)c1 (stereo not given)	1.4	-3.2	-26.4	-36.8	23.7*	34.8*	1.2	BODIPY interf DR=>122
O=C(O)CC1(CC(=O)NCc2cc(F)cc3c2OCOC3)CCCCC1	1.1	13.0	2.8	-8.3	19.5*	0.0	-2.0
N#CCC[C@H]1CC[C@]2(CCCN(C(=O)c3ccccc3)C2)O1	nt	nt	4.3	0.8	19.4*	0.3	-3.2
O=C(CCn1nnc(-c2cccs2)n1)NCc1ccco1	nt	nt	1.2	1.5	-1.8	nt	nt
CC(C)NC(=O)N[C@H]1C[C@@H]2O[C@H](CO)CC[C@@H]2O[C@@H]1CCc1ccc(-c2ccc(F)cc2)cc1	nt	nt	1.3	0.0	-9.2	nt	nt
Cc1cc2cc3c(cc2n2c(SCC(=O)Nc4nc(-c5ccccc5)cs4)nnc12)OCO3	nt	nt	-19.0	-32.1	13.5	nt	nt
SMILES	ASAP1 GAP inh	ARFGAP1 inhibitor	PLCg1 inh	PLC-beta3 inh	HGIII-sPLA2 inh	sPLA2 confirm	BODIPY interf	others
Cc1cc(C(=O)NNC(=S)NC(=O)/C=C/c2ccccc2Cl)n[nH]1	-8.0	2.3	-20.7	-26.4	26.2*	42.2*	-4.1	BODIPY interf DR=>122
Cc1ccc(NC(=O)c2cccc3c2-c2ccccc2C3=O)c(C)c1	nt	nt	0.8	-0.8	3.0	nt	nt
COC(=O)[C@H](C(C)C)N1Cc2nnn(Cc3ccc(C)cc3)c2-c2ccccc2S1(=O)=O	nt	nt	-2.9	1.6	-11.6	nt	nt
CCCS(=O)(=O)c1c(S(=O)(=O)CCC)c2cnccn2c1C(=O)c1ccc(F)cc1	-12.1	7.3	-5.2	-2.9	19.3*	2.9	-9.9
O=C1N2Cc3ccccc3C2CS(=O)(=O)N1Cc1ccccc1 (stereo not given)	nt	nt	-0.4	-1.1	1.5	nt	nt
CCCn1c(C(C)C)n[nH]c1=S	-0.7	-5.4	2.3	-4.8	25.6*	8.7	-4.3
CC1CN(Cc2ccccc2Cl)CC(C)O1 (stereo not given)	-2.0	4.7	2.6	1.5	19.4*	-1.0	-10.2
CC(C)CNc1cccc2c1S(=O)(=O)N(Cc1cn(Cc3cccc(F)c3)nn1)Cc1ccccc1O2	nt	nt	-19.5	-37.6	-7.5	nt	nt
CC(C)C(c1nnnn1Cc1ccccc1)N1CCN(Cc2ccco2)CC1 (stereo not given)	-4.3	10.8	-1.8	1.0	-13.5	nt	nt
O=C(Nc1ccccc1)c1cn(CCBr)cn1	8.6	18.2	7.7	-8.2	19.8*	5.5	-6.4
C/C(=N\NC(=O)c1ccc(O)cc1)c1ccc2c(c1)Nc1ccccc1S2	12.3	21.1	-35.6	-32.8	3.2	nt	nt
CC1CN(C(=O)C2CC2)C(C)CN1C(=O)C1CC1 (stereo not given)	3.5	10.4	2.7	2.8	25.0*	-6.8	-1.0
O=C(CCNC(=O)c1ccccc1Cl)Nc1cc(C(F)(F)F)ccc1Cl	-4.5	-5.9	-0.7	0.1	21.4*	1.7	-10.9
Cc1ccc(-n2c(SCc3cccc4ccccc34)nnc2-c2ccccn2)cc1	nt	nt	4.0	3.0	-5.0	nt	nt
CC(C)C[C@H](NC(=O)c1ccc(Cl)cc1Cl)C(=O)N1CCC[C@H]1C(=O)NCc1ccccc1	14.4	-2.2	1.6	-1.8	3.3	nt	nt
COCCCNC(=O)[C@@H](Cc1ccccc1)NC(=O)[C@H]1O[C@@H](n2ccc(=O)[nH]c2=O)[C@H](O)[C@@H]1O	9.1	-8.3	0.6	-2.1	-2.2	nt	nt
Cc1cccc(C(=O)NC2CCN(C(=O)NCc3ccccc3)CC2)c1	6.7	8.0	0.8	1.9	2.7	nt	nt
Cc1c(-c2csc(N)n2)c2ccccc2n1C	2.3	3.3	-1.8	-18.2	20.2*	12.2	4.1
Cn1cccc1CC(=O)NNC(=S)Nc1ccc(Cl)cc1	2.0	7.5	-2.8	-4.6	23.6*	27.2*	2.0
Cc1cccc(C(=O)NC(=S)N2CCN(C(=S)NC(=O)c3cccc(C)c3)CC2)c1	-11.2	13.4	-7.8	3.1	29.3*	18.7	-5.0
